Compound activity: PubChem, several laboratories
KLK7 zymogen act: proKLK7 zymogen activators, primary screen, biochemical, fluorescence intensity; Kallikrein-7 (Homo sapiens), P49862; purified proKLK7, EDANS-DABCYL substrate fluorescence; 100% is mature enzyme control, 0% vehicle; activation, % at 7 µM; 370,000 compounds, 0.9% hits; AID 652039, 2013;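 active = activation above the mean of all tested compounds plus 3 SD, computed per campaign excluding outliers beyond control limits, cut at about 13% in these data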
Target sequence (P49862 whole entry, looked up): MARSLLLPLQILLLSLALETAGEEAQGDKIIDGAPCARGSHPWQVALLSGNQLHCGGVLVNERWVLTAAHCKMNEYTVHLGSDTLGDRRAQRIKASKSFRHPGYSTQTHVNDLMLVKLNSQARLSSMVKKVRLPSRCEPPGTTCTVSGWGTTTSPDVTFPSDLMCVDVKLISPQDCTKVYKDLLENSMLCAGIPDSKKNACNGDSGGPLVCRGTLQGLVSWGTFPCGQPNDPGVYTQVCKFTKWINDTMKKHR
V-ATPase pHluor: regulators of yeast V-ATPase proton pumping, primary screen, pHLuorin cytosolic pH fluorescence. S. cerevisiae. response, % at 10 µM. 350,000 compounds, 0.37% hits; in the data active = response mostly above about 7.3%, no sharp cut-off; inactive = mostly below about 5.4%; note: actives read high
T cell modulator: modulators of CD8 T cell-vesicle binding, primary screen, mouse 2C CD8+ T cells, flow cytometry. 2C CD8+ T cell-vesicle binding; hits give low values. response (vesicle binding), % at 7 µM. 330,000 compounds, 0.068% hits;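 active = response, share of CD8 T cells binding vesicles, and their 90th percentile fluorescence all below set limits, cut at about 80% in these data, passing the limit was not always enough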;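 note: values below 100% mean blocked vesicle binding to the CD8+ T cells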
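Also added: QL9-peptide-loaded Drosophila micro-vesicles bearing Ld, ICAM-1 and B7-1; Test system: purified 2C TCR transgenic mouse naive CD8+ T cells; Measured by: cytometric PE anti-B7-1 and Alexa647 anti-CD8 signals after 1% paraformaldehyde fixation; Timing: binding step 1.5 h, 37 °C, antibody labelling 20 min, ice.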
Rce1 inhib: yeast Rce1p protease inhibitors, primary screen, biochemical, fluorescence, cell-free homogeneous; AID 2563, 2010; 290,000 compounds, 0.27% hits; yeast membranes, quenched prenylated peptide cleavage fluorescence; calls only;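 active = fall in fluorescence gain of 50% or more versus controls, with final raw signal at or below 3038400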;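 note: plate controls were neutral control wells for no effect and wells lacking membranes for full effect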
Target sequence (Q03530 whole entry, looked up): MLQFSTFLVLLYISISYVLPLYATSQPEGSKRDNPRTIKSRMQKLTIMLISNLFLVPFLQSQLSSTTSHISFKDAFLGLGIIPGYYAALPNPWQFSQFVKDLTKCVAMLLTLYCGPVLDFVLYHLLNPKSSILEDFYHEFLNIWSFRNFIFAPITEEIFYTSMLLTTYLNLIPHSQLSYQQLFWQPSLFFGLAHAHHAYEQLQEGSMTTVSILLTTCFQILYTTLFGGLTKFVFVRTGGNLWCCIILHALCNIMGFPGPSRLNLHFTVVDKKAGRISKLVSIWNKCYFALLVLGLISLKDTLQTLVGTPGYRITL
Yeast superoxide: reduction of superoxide in aged yeast, primary screen, HTS; 330,000 compounds, 0.18% hits; S. cerevisiae aged cells, superoxide DHE fluorescence; hits give low values; AID 2690, 2010; superoxide response (% of plate mean), % at 10 µM;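 active = superoxide response under a set limit, about three screen SD below normal, cut at about 65% in these data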;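 note: yeast aged for seven days with compound at 30 °C before DHE staining; 100% = average MFI of all compound-treated wells on the plate with controls excluded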
beta cell repl: inducers of MIN6 beta-cell proliferation, primary screen, ATP luminescence, uHTS | 330,000 compounds, 0.29% hits | AID 2380, 2010 | MIN6 cells proliferation, ATPlite luminescence, 48 h; cells starved in 0.2% serum; 100% = growth in 10% serum | proliferation, % at 10 µM;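 active = compounds whose signal lies at least 3.5 SD above the mean of all wells on their plate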;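 note: 0% = DMSO-treated cells in low-serum medium and 100% = 10% serum control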
* = called active by the depositor; i = inactive; . = not tested or not shown; + = active, no number. Most compounds without a hit are left out; they make up all but 1.9% or so of the library.

SMILES	KLK7 zymogen act	V-ATPase pHluor	T cell modulator	Rce1 inhib	Yeast superoxide	beta cell repl
O=C(NN=C1CCCC1)c1cccs1	0	1	266	i	94	0
CCN(CC)CCCn1c(C)cc2c(c1=O)C(c1cccc(Cl)c1)C(C#N)=C(N)O2 (configuration not stated)	0	36*	.	.	.	.
CCOc1cccc(-c2c(C(=O)N/N=C/c3ccc(C)s3)nnn2-c2nonc2N)c1	1	2	427	i	107	-2
O=C(NC1CC1)c1ccc2nc([C@@H]3O[C@H](CO)[C@H](O)[C@H](O)[C@H]3O)[nH]c2c1	0	.	.	.	.	.
Cn1c(=O)c2cc(NC(=O)Nc3cccnc3)ccc2n1Cc1ccc(Cl)cc1	6	.	.	.	.	.
NC(=O)C1CCN(c2nc(-c3cc4ccccc4o3)cs2)CC1	0	5	78*	.	108	0
O=C(NCCc1ccccc1)C1CCN(S(=O)(=O)N2CCCCC2)CC1	0	2	660	i	92	0
CCCCCCCCNC(C)C(O)c1ccc(SC(C)C)cc1 (configuration not stated)	0	0	143	+	100	-8
O=C(NCC(=O)N1CCN(c2cccc(Cl)c2)CC1)c1ccc(Br)o1	0	-2	284	i	94	4
O=c1cc(-c2ccccc2)nc2nc(CCc3ccccc3)[nH]n12	0	16*	246	i	116	0
O=C(Nc1ccc(Cl)cc1Cl)c1cccc(N2C(=O)C=CC2=O)c1	0	78*	292	i	72	-6
COc1ccc(Cn2c(=N)c(C(=O)NC3CCCCC3)cc3c(=O)n4ccccc4nc32)cc1	0	-2	164	i	94	-6
CCN(CC(=O)Nc1ccccc1SC)Cc1nc2ccccc2c(=O)[nH]1	0	3	184	i	62*	0
COc1cc2c(C#N)c(N3CCCC3)nc(N)c2c(N)n1	-2	0	324	i	96	-1
C=CCN1[C@H](CO)[C@H](c2ccc(C#CC3(O)CCCC3)cc2)[C@@H]1C#N	1	.	.	.	.	.
O=C(C1CCC(=O)N(C2CC2)C1)N1CCN(c2ccccc2Cl)CC1 (configuration not stated)	0	-3	837	+	97	3
CNc1cccc(-c2cccc(O)c2)n1	0	.	.	.	.	.
CCNC(=O)N(C)[C@H]1C[C@H]2c3[nH]c4c(-c5ccc6c(c5)OCO6)cccc4c3CCN2C(=O)[C@H]1[C@H](C)O	1	.	.	.	.	.
COc1ccc([C@H]2Cc3cccc(O)c3C(=O)O2)cc1O	-1	4	109	.	94	8
C#CCOCCOCCOCCNc1nc(N2CCN(C(=O)CCCCCCCCCCNC(=O)Cn3cc(CCCCCN)nn3)CC2)nc(N2CCN(C(=O)CCCCCCCCCCNC(=O)Cn3cc(C[C@@H](C)O)nn3)CC2)n1	.	8.6*	572	.	101	-7
C#C[C@]1(O)CC[C@H]2[C@@H]3CCC4=CC(=O)CC[C@@H]4[C@H]3CC[C@@]21C	0	25*	585	i	97	-2
O=C(CSCc1ccc(Br)cc1)N=Nc1c(O)[nH]c2ccccc12	0	-3	226	i	100	8.7*
O=C(CSc1ncn[nH]1)CSc1ncn[nH]1	0	-2	11*	i	83	-1
Cc1ccccc1OC(C)C(=O)N1CCC(Cc2ccccc2)CC1 (configuration not stated)	0	1	308	+	96	-3
COc1cccc(NC(=S)NC(=O)/C=C/c2ccc(F)cc2)c1	0	0	593	i	92	-5
SMILES	KLK7 zymogen act	V-ATPase pHluor	T cell modulator	Rce1 inhib	Yeast superoxide	beta cell repl
COc1cc(C)c(S(=O)(=O)N2CCN(C)CC2)cc1C	0	-4	158	i	114	0
O=C(O)c1cccc(N2C(=O)C=CC2=O)c1	0	1	.	.	.	.
Cc1sc2nc(COC(=O)CNC(=O)c3ccccc3Cl)[nH]c(=O)c2c1C	0	.	.	.	.	.
CC(=O)Nc1ccc(Cl)cc1C1COC(=O)C1=N (configuration not stated)	2	-1	120	+	115	1
COc1ccc(OC)c(CN2CCN(C(=O)c3cccc(S(=O)(=O)Nc4ccc(F)cc4)c3)CC2)c1	0	-3	.	.	.	.
CCOc1ccc2nc(NCCCNS(=O)(=O)c3ccc(F)cc3)c(C#N)cc2c1	.	-2	368	i	123	-2
COc1ccc(S(=O)(=O)N2CCC(C(=O)Nc3ccccc3N3CCCCC3)CC2)cc1OC	1	0	0	i	95	-3
O=C(NCc1ccc(Cl)cc1)c1ccc(CNc2c(N3CCCC3)c(=O)c2=O)cc1	0	-2	0.0*	i	96	-2
COc1cccc2c(=O)c(C(=O)O)c[nH]c12	11	-2	186	+	99	-3
Cn1c(SCC(=O)Nc2ccc(S(=O)(=O)Nc3nccs3)cc2)nc2sc3c(c2c1=O)CCCC3	-1	.	.	.	.	.
COc1ccc(C2OC(CCc3ccccc3)CC3=C2C(=O)OC(C)(C)O3)cc1 (configuration not stated)	1	.	.	.	.	.
NC(=S)Nc1cc2ccccc2c2ccccc12	14*	5	781	i	101	-5
COc1cccc(/C=C2\SC(=O)N(CCC(=O)NNC(=O)c3ccccc3Cl)C2=O)c1	0	-1	10*	i	94	0
Cc1cc(=O)[nH]c(N2CCN(C(c3ccccc3)c3ccccc3)CC2)n1	0	19*	128	i	97	-1
COCCNC(=S)N(c1ccccc1)C(C)C	0	-3	234	i	92	1
CCN1CCN(c2ccccc2NC(=O)C(C)Oc2ccc(C(C)=O)cc2)CC1 (configuration not stated)	0	0	368	.	108	-1
Cc1ccc(-c2nc(SCC(=O)N(C)C3CCS(=O)(=O)C3)[nH]c2-c2ccc(C)cc2)cc1 (configuration not stated)	0	1	302	+	84	-5
Cc1nn2c(-c3ccccc3)c(-c3ccccc3)nc2[nH]c1=O	2	1	205	i	102	-2
O=C(O)/C=C/c1cn(-c2ccccc2)nc1-c1cc2ccccc2oc1=O	0	-3	277	i	61*	-3
